Consider 10 compounds from ChEMBL document CHEMBL1121727, “Synthesis and biological activity of certain derivatives of oxazinomycin and related oxadiazole nucleosides” (J Med Chem, 1981).

Active and inactive are the calls of the source. The rule behind the calls is not given here.

Assay [1] concerns L1210. Put plainly: Antitumor activity against L1210 cells; Inactive. The class given is functional, cell-based. Particulars: Mus musculus.
The subject of assay [2] is Human alphaherpesvirus 1. The experiment in a line: In vitro antiviral activity against herpes simplex virus/1(HSV/1) expressed as viral rating (VR); Inactive. The class given is functional, organism-based. An outline of the steps:
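Tested in vitro in KB cells infected with HSV type 1 at 1000 to 1 μg/mL. Plates were incubated 72 h at 37 °C, and inhibition of viral cytopathic effect was scored as a virus rating (VR). VR ≥ 0.5 was taken as moderate to definite activity. Ribavirin and acyclovir served as controls.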

In a further assay the test system is P388. Put plainly: Antitumor activity against leukemia P388 cells; Inactive. In kind it is functional, cell-based. Conditions: Mus musculus.
For assay [3], the system named is Human alphaherpesvirus 1. Put plainly: In vitro antiviral activity against herpes simplex virus/1(HSV/1) expressed as viral rating (VR). The class given is functional. An outline of the steps: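 Antiviral assay in KB cells against HSV type 1 over 1000 to 1 μg/mL. Inhibition of viral cytopathic effect was read after 72 h at 37 °C and scored as virus rating (VR). VR ≥ 0.5 was taken as moderate to definite activity. Ribavirin and acyclovir served as controls.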

In assay [4] the test system is L1210. The experiment in a line: Antitumor activity against L1210 cells. The class given is functional, cell-based. Particulars: Mus musculus.
The test system of assay [5] is L1210. Put plainly: Inhibition of RNA, DNA, and protein synthesis in L1210 cells at 8*10e-7 M.
Another assay relates to HeLa. Put plainly: Antitumor activity against HeLa cells. The class given is functional, cell-based. Conditions: Homo sapiens.

Regarding `O=c1[nH]oc(=O)[nH]1`, the outcome in the assay with L1210 [1] and with P388 was inactive. Also, the VR entry with Human alphaherpesvirus 1 [2] was “inactive”.
`Nc1nc2c(ncn2COCCO)c(=O)[nH]1` [ACYCLOVIR] came in with a VR in the assay with Human alphaherpesvirus 1 [3] of 1.4.
Regarding `CC(=O)O[C@H]1C[C@H](c2coc(=O)[nH]c2=O)O[C@@H]1CO`, the result in the assay with L1210 [1] and in the assay with P388 was inactive.
As to `O=c1[nH]c(=O)n([C@H]2C[C@H](O)[C@@H](CO)O2)o1`, the result in the assay on L1210 [1] and in the assay with P388 was inactive. Further, the VR entry in the assay with Human alphaherpesvirus 1 [2] is “inactive”.
In the assay on Human alphaherpesvirus 1 [3], `NC(=O)c1ncn([C@@H]2O[C@H](CO)[C@@H](O)[C@H]2O)n1` [RIBAVIRIN] returned a VR of 1.2.
Turning to `O=c1[nH]c(=O)c([C@@H]2O[C@H](COP(=O)(O)O)[C@@H](O)[C@H]2O)co1`, the result in the assay on L1210 [1] and with P388 was inactive.
As to `C[C@H]1OC(c2coc(=O)[nH]c2=O)[C@H](O)[C@@H]1O` (some centres not stated), the outcome with L1210 [1] and with P388 was inactive.
Consider `O=c1nc2c(co1)[C@@H]1O[C@H](CO)[C@@H](O)[C@@H]1O2`, for which the outcome in the assay on L1210 [1] and in the assay with P388 was inactive.
Turning to `O=c1[nH]c(=O)c([C@@H]2O[C@H](CO)[C@@H](O)[C@H]2O)co1`, the values for the IC50 in the assay on L1210 [4] and in the assay with HeLa were 300 nM and 500 nM, respectively. The compound further had an Inhibition in the assay with L1210 [5] of 5%.
On to `O=c1[nH]c(=O)n(C2O[C@H](CO)[C@@H](O)[C@H]2O)o1` (some centres not stated), for which the VR in the assay on Human alphaherpesvirus 1 [3] was determined as 0.65. Besides, the outcome in the assay on L1210 [1] and with P388 was inactive.

What is called IC50 is the concentration needed to halve the response being measured. The Inhibition is the change of the read-out against control, counted positive when it falls. A low value points to a response near the control.
